Hits are enriched below; roughly 4.3% of the tested compounds scored in any of these assays.
Dyrk1A ADPGlo: Dyrk1A (rat) kinase inhibition; Q63470; ADP-Glo luminescence, NFATc1 peptide; inhibition, % at 12.5 µM; 310,000 compounds, 0.43% hits; AID 504441; in the data active = inhibition above about 50%;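 also: plate controls were vehicle with enzyme for no effect and no enzyme for full effect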
CAL PDZ FP-1: CAL PDZ (human) peptide binding inhibition | purified CAL PDZ, TMR-peptide fluorescence polarization, 1 h | inhibition, % at 24.9 µM | 300,000 compounds, 0.92% hits | AID 602252;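 active = mean inhibition of at least 30% with at least half of replicates also reaching 30%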;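 also: 0% = DMSO neutral control and 100% = excess unlabeled competitor peptide PRC23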
ALR H2O2 inh: blocks human ALR sulfhydryl oxidase activity. inhibition, % (no concentration beside the values). AID 485317. purified ALR, DTT oxidation, H2O2 HRP-luminol luminescence. 290,000 compounds, 3.8% hits. P55789;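 active = mean replicate inhibition above about 79%, with every replicate also reaching it, limit read from the data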
Target sequence (P55789 whole entry, looked up): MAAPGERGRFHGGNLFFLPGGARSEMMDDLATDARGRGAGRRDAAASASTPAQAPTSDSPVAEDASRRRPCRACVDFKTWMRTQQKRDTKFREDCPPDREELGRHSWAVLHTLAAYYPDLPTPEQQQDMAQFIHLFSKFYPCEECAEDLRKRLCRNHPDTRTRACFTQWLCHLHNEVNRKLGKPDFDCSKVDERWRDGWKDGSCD
CAL PDZ FP-2: inhibitors of human CAL PDZ peptide binding. Q9HD26. purified CAL PDZ, TMR-peptide fluorescence polarization, 1 h. inhibition, % at 20 µM. 330,000 compounds, 0.02% hits;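 active = highest replicate inhibition of at least 40%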;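 also: plate controls were DMSO neutral control wells for no effect and unlabeled competitor peptide control wells for full effect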
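Assay system – tagged CAL PDZ protein CerCALP, purified · Timing – 1 h at RT · Compound – single point, 20 µM · Measured by – fluorescence polarization from S- and P-plane intensities, G-factor corrected · Evaluation – inhibition from polarization loss · Probe or stimulus – TMR reporter peptide T*-PRC34 · Buffer or medium – pH 7.4 phosphate-saline buffer, reducing agent, detergent, IgG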
Rtt109 Vps75: inhibitors of Candida albicans Rtt109/Vps75 histone acetyltransferase | Q5AAJ8 | 330,000 compounds, 0.16% hits | purified Rtt109/Vps75, ThioGlo CoA-SH fluorescence, 4 h | inhibition, % at 34.9 µM | AID 540336;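 active = inhibition of at least 50% in every replicate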
Target sequence (Q5AAJ8 whole entry, looked up): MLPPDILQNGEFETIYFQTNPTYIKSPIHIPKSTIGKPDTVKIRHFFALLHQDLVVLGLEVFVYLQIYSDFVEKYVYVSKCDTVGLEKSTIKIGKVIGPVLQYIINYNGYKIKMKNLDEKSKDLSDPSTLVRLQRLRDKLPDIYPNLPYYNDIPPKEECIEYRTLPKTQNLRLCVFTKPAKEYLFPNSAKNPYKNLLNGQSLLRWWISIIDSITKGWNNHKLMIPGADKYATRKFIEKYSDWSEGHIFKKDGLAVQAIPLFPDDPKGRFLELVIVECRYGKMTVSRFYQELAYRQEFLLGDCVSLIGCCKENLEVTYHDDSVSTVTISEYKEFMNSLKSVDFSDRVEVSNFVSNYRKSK
Active calls of the source: *; nt = not tested or not shown.

SMILES | Dyrk1A ADPGlo | CAL PDZ FP-1 | ALR H2O2 inh | CAL PDZ FP-2 | Rtt109 Vps75
N#Cc1ccc(Cn2c(-c3ccc(F)cc3)noc2=O)cc1 | 0.2 | 3.1 | -8.2 | 13.9 | -3.6
Cc1cc(C(=O)C(C)OC(=O)c2ccc(NC(=O)CC#N)cc2)c(C)n1-c1ccc(OC(F)F)cc1 (stereo not drawn) | 1.2 | -3.5 | -5.5 | -2.5 | 11.2
Cc1ccc(NC(=S)Nc2ccc3cn[nH]c3c2)c(C)c1 | 71.2* | 2.4 | 16.4 | -1.0 | -8.1
Cc1ccc(N=C(NO)c2nonc2N)cc1 | 23.2 | nt | 91.9* | 0.8 | 14.2
CC(C)c1nnc(NC(=O)CCC(=O)NCc2cccs2)s1 | -1.6 | 0.0 | -8.2 | -1.2 | 53.4*
Cc1cc(OC(=O)CNC(=O)OC(C)(C)C)c2c(C)cc(=O)oc2c1 | 32.7 | -10.4 | 90.8* | -1.7 | 4.3
COC(=O)c1sccc1NC(=O)/C=C/C(=O)O | 0.2 | -3.8 | 21.8 | -2.8 | 16.3
O=C(CC1C(=O)Nc2ccccc2N1CC(=O)N1CCCC1)Nc1ccc(Br)cc1 (stereo not drawn) | 2.7 | -0.9 | 97.7* | -1.6 | 2.3
COc1cc(O)c(C(CCN2CCCC2)c2ccc(N(C)C)cc2)c(OC)c1 (stereo not drawn) | -2.8 | 0.8 | nt | 0.2 | -9.5
Cc1csc(=Nc2ccccc2)n1CCCN1CCCC1=O | -8.8 | 23.1 | 98.5* | 0.1 | 12.0
CN(C)c1ccc(C=NNC(=O)c2cccnc2)cc1 | nt | -0.6 | nt | -1.5 | -11.8
O=C(Cn1cc(C(F)(F)F)ccc1=O)NCc1ccc(F)cc1 | -6.3 | 3.3 | nt | -1.5 | -6.8
COc1cc(C(=O)Nc2cccc(C(C)=O)c2)cc(OC)c1OC | 23.7 | nt | 4.1 | 0.3 | -7.9
CCOC(=O)c1ccc(NC(=O)c2cc(OC)c(OC)c(OC)c2Br)cc1 | 0.1 | nt | -16.9 | -3.4 | 5.1
O=C(O)/C=C\C(=O)Nc1ccc(Oc2ccccc2)cc1 | -7.3 | -5.1 | 32.8 | -0.8 | -4.5
O=C(/C=C/c1cccnc1)/C=C/c1cccnc1 | 5.2 | 0.2 | nt | -1.9 | -1.1
COC(=O)CSC(C(=O)Nc1ccc(C)c(C)c1)c1ccccc1 (stereo not drawn) | 5.7 | -2.6 | nt | -1.7 | -6.9
CCCCc1ccc(-c2csc(/C(C#N)=C\c3ccco3)n2)cc1 | -1.6 | -3.6 | 84.0* | -1.9 | 9.2
CC(C)NS(=O)(=O)c1ccc2c3c(cccc13)CC2 | -4.3 | -3.1 | -15.9 | -1.0 | -1.8
Cc1ccc(O)c(-c2cc(-c3cccc(Br)c3)n[nH]2)c1 | 0.4 | 86.3* | 9.2 | -0.2 | nt
O=C(CCc1ccc(O)c(O)c1)N/N=C/c1ccc2c(c1)OCO2 | 43.8 | -2.1 | 95.1* | -1.8 | 20.2
COc1cccc(-c2nc(CS(=O)(=O)CC(=O)NCCN3CCOCC3)c(C)o2)c1 | -1.5 | -1.6 | 99.0* | -1.7 | -3.1
COc1cccc(N2CCN(C(=O)c3ccc(CS(=O)Cc4ccc(C)cc4)o3)CC2)c1 (stereo not drawn) | 4.9 | -4.1 | 79.5* | -2.3 | 0.6
CCOc1ccc(S(=O)(=O)Nc2nc3ccccc3nc2Cl)cc1 | 0.6 | -4.1 | 87.6* | 0.0 | -4.9
COc1ccccc1N1CCN(C(=O)c2cc3c(=O)n4cccc(C)c4nc3s2)CC1 | 1.9 | -7.3 | -1.2 | -2.7 | -55.7
SMILES | Dyrk1A ADPGlo | CAL PDZ FP-1 | ALR H2O2 inh | CAL PDZ FP-2 | Rtt109 Vps75
CC1=C/C(=N\Nc2ccccc2[N+](=O)[O-])CC(C)(C)C1 | -2.8 | -3.6 | 98.3* | -1.9 | nt
CC(C)CCn1c2ccccc2c2cc(CC(N)=O)ccc21 | -7.6 | -1.9 | nt | 1.2 | 1.7
c1ccc(CNc2nc3ccccc3[nH]2)cc1 | -3.1 | -4.1 | 18.3 | -0.8 | 0.7
Cc1nc2sc(C(N)=O)c(N)c2c2c1CCCC2 | 33.2 | -7.4 | -2.7 | -0.3 | 2.0
O=C(O)CNC(=O)/C=C/c1ccc(Cl)cc1Cl | -46.4 | -0.7 | -7.4 | -5.9 | -33.7
CCc1ccc[n+](-c2[nH]c(=O)sc2/C=N/N=C(\[O-])c2cccnc2)c1 | -2.9 | 3.6 | 2.5 | -0.5 | 11.3
COc1ccc(OC)c(-c2csc(NC(=O)CSCC(=O)Nc3cc(C)on3)n2)c1 | 2.2 | -3.1 | nt | -1.3 | 1.4
CCOC(=O)C(C)N1C(=O)S/C(=C/c2ccc3c(c2)n(C)c(=O)n3C)C1=O (stereo not drawn) | -2.6 | 1.6 | -2.5 | -3.8 | 53.7*
Cc1occc1C(=O)NC(C)CCc1ccccc1 (stereo not drawn) | 5.8 | -0.1 | -4.9 | -1.1 | 0.8
S=C(NCCCN1CCOCC1)Nc1ccc(Nc2ccccc2)cc1 | -5.9 | -0.3 | 99.3* | 0.3 | 3.5
CC(=O)N1CCN(S(=O)(=O)c2cccc(C(=O)OCc3ccc(C(C)(C)C)cc3)c2)CC1 | -0.8 | 3.4 | nt | -0.5 | 0.3
O=c1oc2cc(O)ccc2c2ccccc12 | 35.5 | -1.8 | 88.0* | -0.4 | 3.0
O=C(CSc1nnc(CNC(=O)c2cccs2)o1)Nc1ccc(Br)cc1 | 4.8 | 43.6* | -1.0 | -1.9 | 4.4
O=c1[nH]nc(SCc2nnc(-c3cccc(Cl)c3)o2)n1C1CCCCC1 | -2.4 | nt | 12.5 | -0.1 | 1.5
O=C(O)/C=C/C(=O)Nc1ccc(C2(c3ccc(NC(=O)/C=C/C(=O)O)cc3)c3ccccc3-c3ccccc32)cc1 | 5.9 | -6.5 | 97.7* | 0.0 | 0.3
Cc1cc(=O)[nH]c(NCc2ccc(Cl)cc2)n1 | 3.1 | nt | -8.5 | -0.9 | -5.3
COc1ccc(C2N(c3cc(C)on3)C(=O)C3CCCN32)cc1OC (stereo not drawn) | 0.9 | 50.8* | -0.1 | -0.2 | -4.2
CCc1cc(C(=O)N/N=C/c2ccc(O)cc2O)c2ccccc2n1 | -2.7 | -2.3 | 83.3* | -3.1 | 6.7
C=CC[n+]1c(C)csc1Nc1cccc(Br)c1 | nt | -3.2 | 97.4* | -0.6 | 7.5
Cc1oc(-c2ccccc2Cl)nc1CS(=O)(=O)CC(=O)NCCN1CCOCC1 | 5.3 | nt | 93.4* | 0.1 | 9.6
CCN(C(=O)CN1C(=O)S/C(=C\c2ccccc2OC)C1=O)C1CCS(=O)(=O)C1 (stereo not drawn) | -0.2 | -2.3 | 0.6 | -4.0 | 3.0
O=C(Nc1ccc2c(c1)OCCO2)c1ccccn1 | 2.3 | 1.6 | -1.4 | -0.6 | nt
CC(C)(C)c1ccc(C(=O)CC(Sc2ccc(Cl)cc2)C(=O)O)cc1 (stereo not drawn) | -0.7 | 2.6 | 98.0* | -1.5 | 126.0*
Cc1ccccc1CC1SC(N=C(N)N)=NC1=O (stereo not drawn) | -1.6 | -3.3 | -7.2 | nt | -2.0
O=C(CNC(=O)c1ccco1)OCC(=O)c1ccc([N+](=O)[O-])cc1 | 0.3 | -5.6 | 99.5* | -3.1 | 9.2
SMILES | Dyrk1A ADPGlo | CAL PDZ FP-1 | ALR H2O2 inh | CAL PDZ FP-2 | Rtt109 Vps75
Cc1ccc(C2(C)NC(=O)N(CC(=O)NNC(=O)c3ccccc3)C2=O)cc1 (stereo not drawn) | nt | 0.4 | nt | 0.3 | 0.6
O=C1/C(=C/c2ccccn2)SC(=S)N1N1CCOCC1 | -7.7 | -0.4 | -3.9 | -0.4 | -0.1
CC1CN(S(=O)(=O)c2cccc(C(=O)OCC(=O)N3CCCCCC3)c2)CC(C)O1 (stereo not drawn) | -2.6 | -3.5 | -3.2 | -0.9 | -5.1
CC(C)C(NS(=O)(=O)c1cccs1)C(=O)NCCN1CCN(c2ccccc2)CC1 (stereo not drawn) | -3.7 | nt | 98.8* | -1.5 | -1.4
CN(Cc1cnccn1)Cc1nc(Cc2ccccc2F)no1 | -3.5 | 56.4* | -8.4 | -0.2 | 3.1
COc1cccc(OC)c1C(=O)Nc1cccc(C(C)=O)c1 | 1.6 | 53.0* | nt | -2.0 | -10.0

Screening results deposited in PubChem by Broad Institute.
